Calls of active or inactive are those of the source. No cut-off for these calls is given here.
What was measured:
[1] = biological target: CDK6/cyclin D3 (Homo sapiens, UniProt Q00534); experiment: Inhibition of recombinant full-length human CDK6/cyclinD3 using histone H1 as substrate measured after 40 mins in presence of [gamma33P]ATP by scintillation counting method; type: protein-complex assay
[2] = system: A549; experiment: Induction of cell cycle arrest in human A549 cells assessed as increase in accumulation of cells at G2/M phase at 1 uM after 24 hrs by propidium iodide/RNase staining based flow cytometric analysis; type: functional
How it was run: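 A549 and H1299 plated at 5×10^5 cells/mL in 6-well plates, treated after adherence for 24 h. Washed with PBS, fixed overnight in ice-cold 75% ethanol, stained with propidium iodide plus RNase A for 30 min at 37 °C, analysed by flow cytometry for phase distribution. Means ± SD, three independent experiments.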

[3] = system: A549; experiment: Induction of apoptosis in human A549 cells assessed as viable cells at 0.25 uM after 48 hrs by AnnexinV-FITC/PI staining-based flow cytometric analysis (reference value: 88.8%); type: functional; details: A549, 48 h, read-out: Activity
[4] = system: A549; experiment: Induction of apoptosis in human A549 cells assessed as decrease in Bcl-2 protein expression at 0.25 to 1 uM after 24 hrs by Western blot analysis; type: functional, cell-based
How it was run: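 A549 or H1299 cells exposed to the indicated concentrations for 24 h. Protein extracts then immunoblotted for apoptosis-pathway proteins (Bcl2, Bim, cleaved caspase 3).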

[5] = system: NCI-H1299; experiment: Downregulation of OCT4 in human H1299 cells at 0.25 to 1 uM by Western blot analysis; type: functional, cell-based
[6] = Intrinsic clearance in Sprague-Dawley rat liver microsomes at 2 uM in presence of NADPH measured up to 1 hr by HPLC analysis; type: ADME, Microsome
[7] = biological target: Aurora kinase C (Homo sapiens) (UniProt Q9UQB9); experiment: Inhibition of recombinant human AURKC (35 to end residues) at 1 uM using AKRRRLSSLRA as substrate measured after 40 mins in presence of [gamma33P]ATP by scintillation counting method relative to control
[8] = biological target: Myosin light chain kinase 2, skeletal/cardiac muscle (Homo sapiens) (UniProt Q9H1R3); experiment: Inhibition of recombinant full length human MYLK2 at 1 uM using KKLNRTLSFAEPG as substrate measured after 40 mins in presence of [gamma33P]ATP by scintillation counting method relative to control
How it was run: (§1)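 Single-point inhibition at 1 µM was measured in the Eurofins KinaseProfiler panel. Values are the mean of two independent experiments.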

[9] = system: Mast/stem cell growth factor receptor Kit (Homo sapiens), P10721 [D816H]; experiment: Inhibition of recombinant human cKit (544 to end residues) D816H mutant at 1 uM using GGMEDIYFEFMGGKKK as substrate measured after 40 mins in presence of [gamma33P]ATP by scintillation counting method relative to control; how it was run: as §1
[10] = biological target: Ephrin type-A receptor 8 (Homo sapiens) (UniProt P29322); experiment: Inhibition of recombinant human EphA8 (615 to 911 residues) at 1 uM using KTFCGTPEYLAPEVRREPRILSEEEQEMFRDFDYIADWC as substrate measured after 40 mins in presence of [gamma33P]ATP by scintillation counting method relative to control
[11] = biological target: Ephrin type-B receptor 3 (Homo sapiens) (UniProt P54753); experiment: Inhibition of recombinant human EphB3 (599 to 920 residues) at 1 uM using poly(Glu, Tyr) 4:1 as substrate measured after 40 mins in presence of [gamma33P]ATP by scintillation counting method relative to control; how it was run: as §1
[12] = system: Receptor tyrosine-protein kinase erbB-2 (Homo sapiens), P04626 [G778D]; experiment: Inhibition of recombinant human ErbB2 (676 to end residues) G778D mutant at 1 uM using poly(Glu, Tyr) 4:1 as substrate measured after 40 mins in presence of [gamma33P]ATP by scintillation counting method relative to control
[13] = system: Fibroblast growth factor receptor 2 (Homo sapiens), P21802 [N549H]; experiment: Inhibition of recombinant human FGFR2 N549H mutant (456 to 770 residues) at 1 uM using GGEEEEYFELVKKKK as substrate measured after 40 mins in presence of [gamma33P]ATP by scintillation counting method relative to control
[14] = biological target: Serine/threonine-protein kinase D3 (Homo sapiens) (UniProt O94806); experiment: Inhibition of recombinant full-length human PKD3 at 1 uM using KKLRRTLSVA as substrate measured after 40 mins in presence of [gamma33P]ATP by scintillation counting method relative to control
[15] = biological target: cGMP-dependent protein kinase 1 (Homo sapiens) (UniProt Q13976); experiment: Inhibition of recombinant full-length human PKG1beta at 1 uM using RRRLSFAEPG as substrate measured after 40 mins in presence of [gamma33P]ATP by scintillation counting method relative to control
[16] = biological target: Serine/threonine-protein kinase PLK3 (Homo sapiens) (UniProt Q9H4B4); experiment: Inhibition of recombinant human Plk3 (19 to 301 residues) at 1 uM using casein as substrate measured after 40 mins in presence of [gamma33P]ATP by scintillation counting method relative to control; how it was run: as §1
[17] = biological target: cAMP-dependent protein kinase catalytic subunit PRKX (Homo sapiens) (UniProt P51817); experiment: Inhibition of recombinant full-length human PrKX at 1 uM using RRRLSFAEPG as substrate measured after 40 mins in presence of [gamma33P]ATP by scintillation counting method relative to control
[18] = biological target: Serine/threonine-protein kinase 32A (Homo sapiens) (UniProt Q8WU08); experiment: Inhibition of recombinant full-length human STK32A at 1 uM using casein as substrate measured after 120 mins in presence of [gamma33P]ATP by scintillation counting method relative to control
[19] = biological target: Serine/threonine-protein kinase 10 (Homo sapiens) (UniProt O94804); experiment: Inhibition of recombinant human LOK (1 to 348 residues) at 1 uM using RLGRDKYKTLRQIRQ as substrate measured after 40 mins in presence of [gamma33P]ATP by scintillation counting method relative to control
[20] = biological target: MAP kinase-activated protein kinase 3 (Homo sapiens) (UniProt Q16644); experiment: Inhibition of recombinant human MAPKAPK3 (2 to end residues) at 1 uM using KKLNRTLSVA as substrate measured after 40 mins in presence of [gamma33P]ATP by scintillation counting method relative to control
[21] = biological target: Phosphatidylinositol 5-phosphate 4-kinase type-2 alpha (Homo sapiens) (UniProt P48426); experiment: Inhibition of recombinant full-length human PIP4K2alpha at 1 uM using phosphatidylinositol 5-phosphate as substrate measured after 40 mins by HTRF assay relative to control
[22] = biological target: 3-phosphoinositide-dependent protein kinase 1 (Homo sapiens) (UniProt O15530); experiment: Inhibition of recombinant human PDK1 (52 to end residues) at 1 uM using PDKtide as substrate measured after 40 mins in presence of [gamma33P]ATP by scintillation counting method relative to control

Chain of Serine/threonine-protein kinase 32A (Homo sapiens) (Q8WU08 whole entry, the tested form may be a part): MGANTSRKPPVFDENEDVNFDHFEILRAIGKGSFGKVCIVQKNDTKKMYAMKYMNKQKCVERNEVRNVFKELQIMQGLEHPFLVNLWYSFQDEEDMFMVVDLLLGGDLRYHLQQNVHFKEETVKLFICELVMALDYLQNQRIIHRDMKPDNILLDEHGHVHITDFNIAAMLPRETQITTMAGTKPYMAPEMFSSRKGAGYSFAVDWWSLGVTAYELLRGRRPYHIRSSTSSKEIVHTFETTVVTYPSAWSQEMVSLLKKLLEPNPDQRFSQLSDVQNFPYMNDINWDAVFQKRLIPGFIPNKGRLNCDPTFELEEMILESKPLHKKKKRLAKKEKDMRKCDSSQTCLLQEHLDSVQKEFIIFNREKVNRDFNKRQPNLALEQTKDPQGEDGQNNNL
Chain of Aurora kinase C (Homo sapiens) (Q9UQB9 whole entry): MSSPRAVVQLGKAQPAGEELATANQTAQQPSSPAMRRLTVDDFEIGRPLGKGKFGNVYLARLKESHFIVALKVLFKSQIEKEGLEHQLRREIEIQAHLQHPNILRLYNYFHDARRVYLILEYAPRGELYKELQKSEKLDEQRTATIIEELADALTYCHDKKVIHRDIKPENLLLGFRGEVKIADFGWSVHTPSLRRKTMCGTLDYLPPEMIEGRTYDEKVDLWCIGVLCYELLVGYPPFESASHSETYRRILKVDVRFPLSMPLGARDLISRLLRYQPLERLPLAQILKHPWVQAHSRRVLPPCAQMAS
Chain of Phosphatidylinositol 5-phosphate 4-kinase type-2 alpha (Homo sapiens) (P48426 whole entry): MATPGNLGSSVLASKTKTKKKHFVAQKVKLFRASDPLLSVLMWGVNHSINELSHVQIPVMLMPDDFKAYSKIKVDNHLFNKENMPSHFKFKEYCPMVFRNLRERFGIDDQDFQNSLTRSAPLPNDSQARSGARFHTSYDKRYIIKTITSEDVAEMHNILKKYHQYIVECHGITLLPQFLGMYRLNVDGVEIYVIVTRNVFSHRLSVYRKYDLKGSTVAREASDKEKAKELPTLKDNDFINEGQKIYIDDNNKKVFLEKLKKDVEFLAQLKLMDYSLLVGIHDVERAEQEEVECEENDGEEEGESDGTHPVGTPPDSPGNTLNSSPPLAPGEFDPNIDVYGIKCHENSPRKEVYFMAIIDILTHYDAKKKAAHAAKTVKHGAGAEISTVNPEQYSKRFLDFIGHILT
Chain of Serine/threonine-protein kinase PLK3 (Homo sapiens) (Q9H4B4 whole entry, looked up, the tested form may be a part): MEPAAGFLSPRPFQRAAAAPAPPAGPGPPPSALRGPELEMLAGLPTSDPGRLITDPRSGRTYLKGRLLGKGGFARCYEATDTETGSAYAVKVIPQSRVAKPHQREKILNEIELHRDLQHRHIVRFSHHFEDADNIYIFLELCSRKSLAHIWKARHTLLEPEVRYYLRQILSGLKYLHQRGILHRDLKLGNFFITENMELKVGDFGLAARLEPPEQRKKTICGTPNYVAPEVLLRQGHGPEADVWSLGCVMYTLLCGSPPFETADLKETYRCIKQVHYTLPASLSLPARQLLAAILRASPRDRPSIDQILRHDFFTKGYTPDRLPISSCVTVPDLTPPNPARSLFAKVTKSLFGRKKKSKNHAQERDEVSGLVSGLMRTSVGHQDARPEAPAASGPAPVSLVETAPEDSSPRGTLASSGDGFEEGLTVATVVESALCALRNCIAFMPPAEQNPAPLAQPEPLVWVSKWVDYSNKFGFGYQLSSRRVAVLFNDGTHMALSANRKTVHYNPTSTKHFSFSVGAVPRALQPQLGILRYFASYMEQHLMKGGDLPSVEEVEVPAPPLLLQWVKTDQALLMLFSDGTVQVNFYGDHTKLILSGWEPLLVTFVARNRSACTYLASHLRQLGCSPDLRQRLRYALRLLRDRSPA
Chain of Serine/threonine-protein kinase D3 (Homo sapiens) (O94806 whole entry): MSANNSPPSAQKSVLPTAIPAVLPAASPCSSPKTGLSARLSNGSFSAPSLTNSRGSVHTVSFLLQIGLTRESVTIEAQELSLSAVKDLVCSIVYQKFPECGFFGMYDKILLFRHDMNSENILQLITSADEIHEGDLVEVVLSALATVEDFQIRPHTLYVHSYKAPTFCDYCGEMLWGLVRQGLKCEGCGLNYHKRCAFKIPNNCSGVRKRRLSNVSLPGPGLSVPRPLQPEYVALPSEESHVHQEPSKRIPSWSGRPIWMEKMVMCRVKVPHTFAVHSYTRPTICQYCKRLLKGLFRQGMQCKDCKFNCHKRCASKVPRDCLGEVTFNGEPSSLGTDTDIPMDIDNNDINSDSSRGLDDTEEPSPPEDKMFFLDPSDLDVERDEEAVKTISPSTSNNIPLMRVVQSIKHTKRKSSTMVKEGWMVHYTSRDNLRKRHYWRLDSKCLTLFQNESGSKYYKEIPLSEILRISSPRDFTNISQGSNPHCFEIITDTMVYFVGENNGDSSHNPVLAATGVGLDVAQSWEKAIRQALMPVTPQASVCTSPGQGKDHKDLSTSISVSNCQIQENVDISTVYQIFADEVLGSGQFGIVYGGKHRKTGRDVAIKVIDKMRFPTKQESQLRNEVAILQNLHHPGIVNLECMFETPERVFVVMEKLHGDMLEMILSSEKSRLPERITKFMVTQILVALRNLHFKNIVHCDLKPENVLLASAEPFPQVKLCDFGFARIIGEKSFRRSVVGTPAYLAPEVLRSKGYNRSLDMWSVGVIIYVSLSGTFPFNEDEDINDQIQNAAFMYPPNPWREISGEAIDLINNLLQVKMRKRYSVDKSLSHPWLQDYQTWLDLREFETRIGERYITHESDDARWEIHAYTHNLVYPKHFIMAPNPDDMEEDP
Chain of cGMP-dependent protein kinase 1 (Homo sapiens) (Q13976 whole entry, the tested form may be a part): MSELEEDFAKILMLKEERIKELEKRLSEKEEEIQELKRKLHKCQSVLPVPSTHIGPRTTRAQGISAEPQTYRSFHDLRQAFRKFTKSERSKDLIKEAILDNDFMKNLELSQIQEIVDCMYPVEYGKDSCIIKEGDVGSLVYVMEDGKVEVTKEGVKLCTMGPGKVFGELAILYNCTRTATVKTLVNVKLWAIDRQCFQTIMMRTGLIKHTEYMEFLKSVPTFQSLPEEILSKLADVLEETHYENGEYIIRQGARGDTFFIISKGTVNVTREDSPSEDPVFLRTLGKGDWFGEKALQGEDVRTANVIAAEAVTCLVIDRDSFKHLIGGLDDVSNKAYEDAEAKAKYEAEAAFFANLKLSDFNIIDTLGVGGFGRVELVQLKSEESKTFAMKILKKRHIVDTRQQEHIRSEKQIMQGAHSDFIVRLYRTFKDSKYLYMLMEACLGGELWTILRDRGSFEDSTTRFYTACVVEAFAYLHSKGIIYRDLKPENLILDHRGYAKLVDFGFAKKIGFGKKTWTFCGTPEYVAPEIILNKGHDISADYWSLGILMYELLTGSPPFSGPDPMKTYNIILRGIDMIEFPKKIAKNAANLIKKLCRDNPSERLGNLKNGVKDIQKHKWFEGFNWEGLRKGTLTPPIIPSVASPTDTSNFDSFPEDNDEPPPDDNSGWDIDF
Chain of Ephrin type-B receptor 3 (Homo sapiens) (P54753 whole entry, the tested form may be a part): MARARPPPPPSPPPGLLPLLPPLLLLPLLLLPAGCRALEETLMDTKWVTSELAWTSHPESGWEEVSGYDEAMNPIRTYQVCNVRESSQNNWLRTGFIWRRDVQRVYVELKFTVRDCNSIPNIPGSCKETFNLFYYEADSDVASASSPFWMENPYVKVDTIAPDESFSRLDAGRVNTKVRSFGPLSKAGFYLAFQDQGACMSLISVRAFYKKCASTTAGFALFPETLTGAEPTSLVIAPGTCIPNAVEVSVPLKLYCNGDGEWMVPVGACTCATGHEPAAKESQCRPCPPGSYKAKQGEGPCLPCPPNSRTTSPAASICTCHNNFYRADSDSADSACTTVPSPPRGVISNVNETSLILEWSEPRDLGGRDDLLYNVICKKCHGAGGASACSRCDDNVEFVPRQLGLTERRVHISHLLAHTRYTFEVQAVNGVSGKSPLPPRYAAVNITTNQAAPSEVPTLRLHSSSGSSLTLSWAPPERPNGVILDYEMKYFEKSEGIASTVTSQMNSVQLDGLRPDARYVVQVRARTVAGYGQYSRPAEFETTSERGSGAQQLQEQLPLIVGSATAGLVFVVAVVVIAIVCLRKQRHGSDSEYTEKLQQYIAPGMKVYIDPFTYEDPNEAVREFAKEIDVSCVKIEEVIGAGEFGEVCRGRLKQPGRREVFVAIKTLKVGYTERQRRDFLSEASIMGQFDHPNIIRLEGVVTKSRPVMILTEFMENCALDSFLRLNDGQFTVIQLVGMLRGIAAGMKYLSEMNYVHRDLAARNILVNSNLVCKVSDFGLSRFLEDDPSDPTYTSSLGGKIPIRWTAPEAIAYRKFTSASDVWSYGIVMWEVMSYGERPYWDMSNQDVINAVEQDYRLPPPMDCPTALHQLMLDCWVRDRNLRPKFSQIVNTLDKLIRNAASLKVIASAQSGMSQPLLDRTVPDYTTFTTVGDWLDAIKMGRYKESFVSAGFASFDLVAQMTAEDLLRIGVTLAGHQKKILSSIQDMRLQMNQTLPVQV
Chain of Myosin light chain kinase 2, skeletal/cardiac muscle (Homo sapiens) (Q9H1R3 whole entry): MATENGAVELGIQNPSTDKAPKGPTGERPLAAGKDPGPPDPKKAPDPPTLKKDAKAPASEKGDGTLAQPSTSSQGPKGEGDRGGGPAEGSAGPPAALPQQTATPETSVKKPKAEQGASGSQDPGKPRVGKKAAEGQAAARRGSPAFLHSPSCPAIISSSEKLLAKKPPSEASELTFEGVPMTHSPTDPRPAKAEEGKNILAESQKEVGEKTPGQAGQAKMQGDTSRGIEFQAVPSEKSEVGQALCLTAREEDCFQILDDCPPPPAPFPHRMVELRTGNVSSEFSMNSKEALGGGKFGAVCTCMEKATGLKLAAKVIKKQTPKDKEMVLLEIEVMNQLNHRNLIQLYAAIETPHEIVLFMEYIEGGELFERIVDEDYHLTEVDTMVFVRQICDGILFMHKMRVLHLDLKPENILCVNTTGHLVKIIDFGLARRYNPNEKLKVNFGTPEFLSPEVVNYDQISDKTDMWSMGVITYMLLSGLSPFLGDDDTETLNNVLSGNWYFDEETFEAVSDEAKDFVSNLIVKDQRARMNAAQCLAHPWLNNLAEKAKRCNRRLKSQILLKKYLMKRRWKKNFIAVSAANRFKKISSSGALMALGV

SMILES: CN(C)C(=O)c1cc2cnc(Nc3ccc(NC(=O)CCCCCCCN=C=S)cc3)nc2n1C1CCCC1
- IC50 [1]: 145 nM
- Activity [2]: Active
- viability at 0.25 µM [3]: 77.9%
- Activity [4]: Active
- Activity [5]: Active
- CLH [6]: 57 µL/min/mg
- inhibition [7]: 72%
- inhibition [8]: 12%
- inhibition [9]: 59%
- inhibition [10]: 2%
- inhibition [11]: 12%
- inhibition [12]: -1%
- inhibition [13]: 76%
- inhibition [14]: 15%
- inhibition [15]: 0%
- inhibition [16]: 1%
- inhibition [17]: -1%
- inhibition [18]: 33%
- inhibition [19]: 71%
- inhibition [20]: 0%
- inhibition [21]: 0%
- inhibition [22]: 1%

— ChEMBL document CHEMBL4376814, “Novel cyclin-dependent kinase 9 (CDK9) inhibitor with suppression of cancer stemness activity against non-small-cell lung cancer” (Eur J Med Chem, 2019)
